Reference: ChEMBL document CHEMBL4840303, “Design, synthesis, biological evaluation and pharmacophore model analysis of novel tetrahydropyrrolo[3,4-c]pyrazol derivatives as potential TRKs inhibitors” (Eur J Med Chem, 2021)

Key:
KM12 [1] = test: Induction of apoptosis in human KM12 cells assessed as early apoptotic cells at 62.5 nM measured after 48 hrs by AnnexinV-FITC/PI staining based flowcytometry assay relative to control; type: functional
In short: (§1)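 They were detached with trypsin, washed twice in PBS, and 10^5 cells were suspended in Annexin V binding buffer. Cells were stained with FITC-Annexin V and PI for 10 min at room temperature in the dark, diluted with PBS and analysed by flow cytometry.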

KM12 [2] = test: Induction of apoptosis in human KM12 cells assessed as necrotic cells at 62.5 nM measured after 48 hrs by AnnexinV-FITC/PI staining based flowcytometry assay relative to control; type: functional
In short: (§2)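 10^5 cells in Annexin V binding buffer stained with FITC-Annexin V and PI for 10 min at room temperature in the dark, diluted with PBS and analysed by flow cytometry (FITC 494/518 nm, PI 535/617 nm).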

KM12 [3] = test: Induction of apoptosis in human KM12 cells assessed as necrotic cells at 125 nM measured after 48 hrs by AnnexinV-FITC/PI staining based flowcytometry assay relative to control; type: functional; in short: as §1
KM12 [4] = test: Induction of apoptosis in human KM12 cells assessed as early apoptotic cells at 250 nM measured after 48 hrs by AnnexinV-FITC/PI staining based flowcytometry assay relative to control; type: functional; in short: as §1
KM12 [5] = test: Induction of apoptosis in human KM12 cells assessed as early apoptotic cells at 500 nM measured after 48 hrs by AnnexinV-FITC/PI staining based flowcytometry assay relative to control; type: functional; in short: as §1
KM12 [6] = test: Induction of apoptosis in human KM12 cells assessed as viable cells at 1000 nM measured after 48 hrs by AnnexinV-FITC/PI staining based flowcytometry assay relative to control; type: functional; conditions: read-out: Activity; in short: as §2
KM12 [7] = test: Induction of apoptosis in human KM12 cells assessed as necrotic cells at 1000 nM measured after 48 hrs by AnnexinV-FITC/PI staining based flowcytometry assay relative to control; type: functional; in short: as §1
KM12 [8] = test: Cell cycle arrest in human KM12 cells assessed as accumulation of cells at less G1 phase at 62.5 nM measured after 48 hrs by AnnexinV-FITC/PI staining based flowcytometry method relative to control; type: functional
KM12 [9] = test: Cell cycle arrest in human KM12 cells assessed as accumulation of cells at S phase at 250 nM measured after 48 hrs by AnnexinV-FITC/PI staining based flowcytometry method relative to control; type: functional
KM12 [10] = test: Cell cycle arrest in human KM12 cells assessed as accumulation of cells at G1 phase at 500 nM measured after 48 hrs by AnnexinV-FITC/PI staining based flowcytometry method relative to control; type: functional
KM12 [11] = test: Cell cycle arrest in human KM12 cells assessed as accumulation of cells at S phase at 500 nM measured after 48 hrs by AnnexinV-FITC/PI staining based flowcytometry method relative to control; type: functional
KM12 [12] = test: Cell cycle arrest in human KM12 cells assessed as accumulation of cells at G2 phase at 1000 nM measured after 48 hrs by AnnexinV-FITC/PI staining based flowcytometry method relative to control; type: functional
KM12 [13] = test: Cell cycle arrest in human KM12 cells assessed as accumulation of cells at less G1 phase at 1000 nM measured after 48 hrs by AnnexinV-FITC/PI staining based flowcytometry method relative to control; type: functional
[14] = biological target: Maternal embryonic leucine zipper kinase (Homo sapiens) (UniProt Q14680); test: Inhibition of recombinant GST-tagged human MELK expressed in baculovirus expression system at 1 uM measured by select screen assay relative to control
In short: (§3)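 Single-concentration profiling at 1.0 µM in a 28-kinase SelectScreen panel; percent inhibition reported.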

[15] = biological target: Proto-oncogene tyrosine-protein kinase ROS (Homo sapiens) (UniProt P08922); test: Inhibition of recombinant GST-tagged human ROS1 expressed in baculovirus expression system at 1 uM measured by select screen assay relative to control; in short: as §3
[16] = biological target: Cyclin-dependent kinase 2 (Homo sapiens) (UniProt P24941); test: Inhibition of recombinant His-tagged human full length CDK2 expressed in baculovirus expression system at 1 uM measured by select screen assay relative to control; in short: as §3
[17] = biological target: RAC-alpha serine/threonine-protein kinase (Homo sapiens) (UniProt P31749); test: Inhibition of recombinant His-tagged human full length AKT1 expressed in baculovirus expression system at 1 uM measured by select screen assay relative to control; in short: as §3
[18] = Clearance in human microsomes assessed as half life at 100 uM measured after 60 mins by LC-MS/MS analysis; type: ADME, Liver, Microsome
In short: (§4)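 Pooled human liver microsomes were diluted to 0.59 mg/mL (working solution) in 100 mM potassium phosphate buffer and pre-warmed at 37 °C. Compound was added from a 100 µM working solution, with NADPH cofactor prepared in 10 mM MgCl2. Incubation ran at 37 °C for 60 min. Aliquots were quenched at 5, 15, 30, 45 and 60 min. A control without NADPH was run in buffer. Samples were analysed by LC-MS/MS.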

[19] = Clearance in human liver assessed as half life at 100 uM measured after 60 mins by LC-MS/MS analysis; type: ADME, Microsome; conditions: microsomes, 1 h; in short: as §4
CYP1A2 = CYP1A2 (Homo sapiens, UniProt P05177); test: Inhibition of CYP1A2 in human liver microsomes at 10 uM preincubated for 10 mins followed by addition of NADPH and measured after 15 mins by LC-MS/MS analysis; type: ADME; conditions: time 25 min
In short: (§5)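 Pooled human liver microsomes (0.253 mg/mL) with test compound at 10 µM and probe substrates: phenacetin (CYP1A2), diclofenac (CYP2C9), S-mephenytoin (CYP2C19), dextromethorphan (CYP2D6), midazolam (CYP3A4). 10 min preincubation at 37 °C, NADPH-regenerating system added, 15 min at 37 °C. Stopped with cold acetonitrile containing tolbutamide/labetalol internal standards, centrifuged, supernatant read by LC-MS/MS; % inhibition.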

CYP2D6 = CYP2D6 (Homo sapiens, UniProt P10635); test: Inhibition of CYP2D6 in human liver microsomes at 10 uM preincubated for 10 mins followed by addition of NADPH and measured after 15 mins by LC-MS/MS analysis; type: ADME; conditions: time 25 min; in short: as §5
[20] = Half life in Sprague dawley rat at 3 mg/kg, po; type: ADME, organism-based; conditions: in vivo
In short: (§6)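 Blood was collected into heparin tubes at specified time points and centrifuged at once (4 °C, 4000 rpm, 20 min). Plasma levels were quantified by LC-MS/MS. Parameters came from noncompartmental analysis.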

[21] = Tmax in Sprague dawley rat at 3 mg/kg, po; type: ADME, organism-based; conditions: in vivo
In short: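 Male/female status not given; SD rats (n = 3 per group) dosed orally at 3 mg/kg as a single dose. Blood taken into heparin tubes at set time points and centrifuged at 4 °C. Plasma levels quantified by LC-MS/MS; noncompartmental parameters fitted.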

[22] = AUC (last) in Sprague dawley rat at 1 mg/kg, iv; type: ADME, organism-based; parameters: time 0 - last, route intravenous, dose 1 mg/kg; conditions: in vivo; in short: as §6
[23] = Oral bioavailability in Sprague dawley rat at 3 mg/kg; type: ADME, organism-based; conditions: in vivo
In short: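 Male-unspecified SD rats, n = 3 per group, single i.v. dose 1 mg/kg or oral 3 mg/kg. Blood drawn into heparin tubes at set times, centrifuged at 4 °C, plasma quantified by LC-MS/MS; noncompartmental parameters fitted.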

KM12 [24] = test: cells; conditions: Homo sapiens, KM12, 72 h

Sequence of CYP1A2 (P05177 whole entry): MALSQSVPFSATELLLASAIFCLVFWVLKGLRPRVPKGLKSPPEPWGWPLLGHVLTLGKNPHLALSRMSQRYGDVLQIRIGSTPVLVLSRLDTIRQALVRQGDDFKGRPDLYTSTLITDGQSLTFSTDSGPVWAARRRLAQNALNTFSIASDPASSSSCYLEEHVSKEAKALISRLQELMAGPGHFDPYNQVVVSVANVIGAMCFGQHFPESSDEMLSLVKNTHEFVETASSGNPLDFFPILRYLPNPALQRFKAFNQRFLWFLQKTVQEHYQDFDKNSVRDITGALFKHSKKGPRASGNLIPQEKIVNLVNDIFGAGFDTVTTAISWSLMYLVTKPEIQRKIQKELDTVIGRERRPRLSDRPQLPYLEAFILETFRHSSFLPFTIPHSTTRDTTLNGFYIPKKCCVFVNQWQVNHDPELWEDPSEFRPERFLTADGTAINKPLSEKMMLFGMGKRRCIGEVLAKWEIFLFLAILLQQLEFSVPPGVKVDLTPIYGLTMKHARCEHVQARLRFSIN
Sequence of RAC-alpha serine/threonine-protein kinase (Homo sapiens) (P31749 whole entry): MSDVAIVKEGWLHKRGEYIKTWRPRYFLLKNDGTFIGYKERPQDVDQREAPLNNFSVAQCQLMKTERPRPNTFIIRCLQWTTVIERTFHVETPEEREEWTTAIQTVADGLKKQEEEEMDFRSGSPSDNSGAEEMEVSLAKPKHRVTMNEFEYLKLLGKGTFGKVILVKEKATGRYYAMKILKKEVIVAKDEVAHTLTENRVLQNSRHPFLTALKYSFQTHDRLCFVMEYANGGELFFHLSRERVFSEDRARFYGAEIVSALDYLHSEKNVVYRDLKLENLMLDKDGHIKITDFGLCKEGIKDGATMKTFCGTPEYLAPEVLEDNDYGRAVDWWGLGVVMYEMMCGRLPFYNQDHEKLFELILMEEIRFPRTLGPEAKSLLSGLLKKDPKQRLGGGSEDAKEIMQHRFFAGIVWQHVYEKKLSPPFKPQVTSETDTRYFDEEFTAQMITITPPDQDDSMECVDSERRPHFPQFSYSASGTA
Sequence of Maternal embryonic leucine zipper kinase (Homo sapiens) (Q14680 whole entry, looked up): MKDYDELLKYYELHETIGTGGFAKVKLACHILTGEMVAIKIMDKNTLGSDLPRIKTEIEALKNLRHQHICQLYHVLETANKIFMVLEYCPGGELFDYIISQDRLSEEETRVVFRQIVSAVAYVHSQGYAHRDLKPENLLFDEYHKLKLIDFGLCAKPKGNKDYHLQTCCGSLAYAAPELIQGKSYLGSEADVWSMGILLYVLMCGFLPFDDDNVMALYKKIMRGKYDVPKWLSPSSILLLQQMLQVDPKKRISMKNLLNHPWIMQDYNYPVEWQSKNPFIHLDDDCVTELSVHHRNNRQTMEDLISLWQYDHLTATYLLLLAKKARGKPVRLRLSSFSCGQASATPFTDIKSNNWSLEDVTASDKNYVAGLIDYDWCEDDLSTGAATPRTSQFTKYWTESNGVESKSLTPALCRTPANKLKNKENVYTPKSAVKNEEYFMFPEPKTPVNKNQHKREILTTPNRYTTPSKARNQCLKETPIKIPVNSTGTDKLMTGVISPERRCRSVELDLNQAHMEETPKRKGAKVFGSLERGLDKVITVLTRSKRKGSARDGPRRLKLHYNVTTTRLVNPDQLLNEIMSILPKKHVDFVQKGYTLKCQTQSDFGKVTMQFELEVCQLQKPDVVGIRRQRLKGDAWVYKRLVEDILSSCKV
Sequence of CYP2D6 (P10635 whole entry): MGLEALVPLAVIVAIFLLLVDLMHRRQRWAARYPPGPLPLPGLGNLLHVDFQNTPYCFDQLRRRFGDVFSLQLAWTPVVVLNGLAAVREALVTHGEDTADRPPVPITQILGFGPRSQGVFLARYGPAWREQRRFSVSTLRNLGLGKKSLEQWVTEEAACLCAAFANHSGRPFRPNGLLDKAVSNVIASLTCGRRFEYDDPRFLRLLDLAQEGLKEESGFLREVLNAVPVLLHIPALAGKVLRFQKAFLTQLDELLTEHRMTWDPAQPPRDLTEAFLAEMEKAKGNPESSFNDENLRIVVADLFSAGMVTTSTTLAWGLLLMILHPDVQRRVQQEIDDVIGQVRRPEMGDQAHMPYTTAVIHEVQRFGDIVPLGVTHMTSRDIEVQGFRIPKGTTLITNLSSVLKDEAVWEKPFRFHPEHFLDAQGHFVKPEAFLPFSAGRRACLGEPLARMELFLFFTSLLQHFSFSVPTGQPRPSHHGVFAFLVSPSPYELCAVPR
Sequence of Proto-oncogene tyrosine-protein kinase ROS (Homo sapiens) (P08922 whole entry): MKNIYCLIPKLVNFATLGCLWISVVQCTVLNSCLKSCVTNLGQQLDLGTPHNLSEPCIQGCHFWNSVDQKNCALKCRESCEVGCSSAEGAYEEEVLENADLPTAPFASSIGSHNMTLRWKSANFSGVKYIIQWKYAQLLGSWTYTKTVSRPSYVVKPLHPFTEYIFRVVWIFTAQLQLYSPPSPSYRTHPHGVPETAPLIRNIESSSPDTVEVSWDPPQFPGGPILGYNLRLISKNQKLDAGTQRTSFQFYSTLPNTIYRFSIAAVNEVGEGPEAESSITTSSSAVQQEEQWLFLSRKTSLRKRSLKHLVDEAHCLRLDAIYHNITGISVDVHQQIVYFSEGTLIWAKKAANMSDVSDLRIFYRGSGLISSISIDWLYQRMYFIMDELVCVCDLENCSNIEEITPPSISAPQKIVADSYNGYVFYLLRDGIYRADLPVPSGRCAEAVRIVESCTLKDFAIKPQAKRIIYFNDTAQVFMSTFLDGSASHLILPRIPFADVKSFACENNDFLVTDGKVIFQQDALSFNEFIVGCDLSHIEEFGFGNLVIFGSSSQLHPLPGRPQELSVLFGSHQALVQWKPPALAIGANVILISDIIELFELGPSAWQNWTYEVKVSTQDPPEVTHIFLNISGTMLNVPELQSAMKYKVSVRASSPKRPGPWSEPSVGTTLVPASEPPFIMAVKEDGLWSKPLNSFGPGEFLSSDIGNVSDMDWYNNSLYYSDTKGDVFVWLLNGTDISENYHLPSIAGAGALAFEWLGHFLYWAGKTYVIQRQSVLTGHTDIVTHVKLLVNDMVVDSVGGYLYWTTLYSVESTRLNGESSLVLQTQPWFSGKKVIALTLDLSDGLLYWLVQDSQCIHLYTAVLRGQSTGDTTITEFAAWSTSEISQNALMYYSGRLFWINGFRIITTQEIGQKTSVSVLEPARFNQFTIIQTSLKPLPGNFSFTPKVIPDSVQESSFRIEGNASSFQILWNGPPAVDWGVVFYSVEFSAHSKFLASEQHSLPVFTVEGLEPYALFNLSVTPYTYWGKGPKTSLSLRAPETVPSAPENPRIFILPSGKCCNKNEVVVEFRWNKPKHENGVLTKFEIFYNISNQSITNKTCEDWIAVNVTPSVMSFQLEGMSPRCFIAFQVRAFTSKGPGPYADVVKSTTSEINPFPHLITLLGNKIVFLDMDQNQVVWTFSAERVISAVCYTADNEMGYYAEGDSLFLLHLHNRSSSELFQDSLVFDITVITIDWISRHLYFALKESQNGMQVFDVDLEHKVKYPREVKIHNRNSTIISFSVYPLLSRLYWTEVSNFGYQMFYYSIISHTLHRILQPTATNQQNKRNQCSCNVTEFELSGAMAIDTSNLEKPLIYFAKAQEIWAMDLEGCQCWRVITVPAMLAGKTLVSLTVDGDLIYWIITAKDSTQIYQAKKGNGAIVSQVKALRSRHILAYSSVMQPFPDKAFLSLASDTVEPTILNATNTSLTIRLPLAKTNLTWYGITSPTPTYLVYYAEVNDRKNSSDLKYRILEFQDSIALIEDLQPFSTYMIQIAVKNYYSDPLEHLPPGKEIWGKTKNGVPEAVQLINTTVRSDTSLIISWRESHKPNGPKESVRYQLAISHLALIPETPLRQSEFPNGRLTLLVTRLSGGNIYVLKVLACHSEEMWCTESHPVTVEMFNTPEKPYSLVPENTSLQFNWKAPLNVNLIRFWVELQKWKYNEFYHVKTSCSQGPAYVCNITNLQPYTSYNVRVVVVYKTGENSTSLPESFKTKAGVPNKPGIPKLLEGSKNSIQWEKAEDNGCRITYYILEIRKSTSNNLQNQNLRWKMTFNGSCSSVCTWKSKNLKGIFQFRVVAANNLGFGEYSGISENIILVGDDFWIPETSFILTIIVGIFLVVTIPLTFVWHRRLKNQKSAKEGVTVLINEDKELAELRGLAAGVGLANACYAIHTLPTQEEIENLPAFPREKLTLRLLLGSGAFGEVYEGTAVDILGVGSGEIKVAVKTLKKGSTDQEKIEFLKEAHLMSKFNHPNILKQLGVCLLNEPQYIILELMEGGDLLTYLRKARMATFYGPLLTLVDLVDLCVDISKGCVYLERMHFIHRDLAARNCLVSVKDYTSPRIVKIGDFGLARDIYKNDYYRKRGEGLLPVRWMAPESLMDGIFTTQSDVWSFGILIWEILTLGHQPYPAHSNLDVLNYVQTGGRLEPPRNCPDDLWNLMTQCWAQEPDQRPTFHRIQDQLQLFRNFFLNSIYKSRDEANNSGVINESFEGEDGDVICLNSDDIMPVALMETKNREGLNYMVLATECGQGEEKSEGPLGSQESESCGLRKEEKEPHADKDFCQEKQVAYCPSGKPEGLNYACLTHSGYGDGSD

- inhibition [14]: 22%
- inhibition [15]: 10%
- inhibition [16]: 3%
- inhibition [17]: 2%
- microsomal CLint at 100 µM [18]: 46.8 µL/min/mg
- CLH [19]: 42.1 µL/min/mg
- inhibition at 0.25 h, 10 µM (CYP1A2): 12.9%
- inhibition at 0.25 h, 10 µM (CYP2D6): 0%
- half-life [20]: 1.89 h
- Tmax [21]: 1.67 h
- AUC(0-t) [22]: 2030 ng·h/mL
- bioavailability [23]: 44.3%
- IC50 (KM12 [24]): 82 nM
Compound: CN1CCN(c2ccc(C(=O)Nc3n[nH]c4c3CN(Cc3cc(F)cc(F)c3)C4(C)C)cc2)CC1
- Activity (KM12 [1]): 19.55%
- Activity (KM12 [2]): 0.03%
- Activity (KM12 [3]): 0.07%
- Activity (KM12 [4]): 32.95%
- Activity (KM12 [5]): 35.84%
- viability at 1 µM (KM12 [6]): 23.7%
- Activity (KM12 [7]): 0.04%
- Activity (KM12 [8]): 3.63%
- Activity (KM12 [9]): 8.17%
- Activity (KM12 [10]): 73.9%
- Activity (KM12 [11]): 6.56%
- Activity (KM12 [12]): 8.92%
- Activity (KM12 [13]): 7.77%
